Assays:
HeLa [1] = assay: Antiproliferative activity against human HeLa cells at 10 uM after 96 hrs by MTT assay; type: functional
Outline: (§1)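 Same MTT set-up (RPMI 1640/10% FBS, 1.0–2.0 × 10³ cells per well, 96 h exposure, 4 h MTT, formazan in DMSO read at 490 nm). Value is the percent inhibition at a single 10 µM concentration. Experiments repeated at least three times.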

HeLa [2] = assay: Antiproliferative activity against human HeLa cells after 96 hrs by MTT assay; type: functional, cell-based
Outline: (§2)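 Cells grown in RPMI 1640 with 10% FBS and penicillin/streptomycin at […] °C, 5% CO2. Trypsinised cells seeded at 1.0–2.0 × 10³ per well overnight, then exposed to a concentration range in medium for 96 h. MTT (1 mg/mL) added for 4 h, formazan dissolved in DMSO, read at 490 nm. IC50 is the concentration that cuts cell number to 50%; at least three repeats.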

SK-OV-3 [3] = assay: Antiproliferative activity against human SKOV3 cells at 10 uM after 96 hrs by MTT assay; type: functional; details: SK-OV-3, 96 h; outline: as §1
BGC-823 [4] = assay: Antiproliferative activity against human BGC823 cells at 10 uM after 96 hrs by MTT assay; type: functional; details: BGC-823, 96 h; outline: as §1
SK-OV-3 [5] = assay: Antiproliferative activity against human SKOV3 cells after 96 hrs by MTT assay; type: functional, cell-based; details: SK-OV-3, 96 h; outline: as §2
HeLa [6] = assay: Cell cycle arrest in human HeLa cells by accumulation at G1 phase at 2.5 uM after 24 hrs using PI staining by flow cytometry; type: functional
Outline: (§3)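 HeLa cells exposed for 24 h to 2.5, 5.0 or 10.0 µM; vehicle control 0.1% DMSO. Cellular DNA stained with propidium iodide, and cell-cycle phase fractions measured by flow cytometry. Experiments done three times.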

HeLa [7] = assay: Cell cycle arrest in human HeLa cells by accumulation at S phase at 2.5 uM after 24 hrs using PI staining by flow cytometry; type: functional; outline: as §3
HeLa [8] = assay: Cell cycle arrest in human HeLa cells by accumulation at G2/M phase at 2.5 uM after 24 hrs using PI staining by flow cytometry; type: functional; outline: as §3
HeLa [9] = assay: Cell cycle arrest in human HeLa cells by accumulation at G1 phase at 5.0 uM after 24 hrs using PI staining by flow cytometry; type: functional; outline: as §3
HeLa [10] = assay: Cell cycle arrest in human HeLa cells by accumulation at S phase at 5.0 uM after 24 hrs using PI staining by flow cytometry; type: functional; outline: as §3
HeLa [11] = assay: Cell cycle arrest in human HeLa cells by accumulation at G2/M phase at 5.0 uM after 24 hrs using PI staining by flow cytometry; type: functional; outline: as §3
HeLa [12] = assay: Cell cycle arrest in human HeLa cells by accumulation at G1 phase at 10.0 uM after 24 hrs using PI staining by flow cytometry; type: functional; outline: as §3
HeLa [13] = assay: Cell cycle arrest in human HeLa cells by accumulation at S phase at 10.0 uM after 24 hrs using PI staining by flow cytometry; type: functional; outline: as §3
HeLa [14] = assay: Cell cycle arrest in human HeLa cells by accumulation at G2/M phase at 10.0 uM after 24 hrs using PI staining by flow cytometry; type: functional; outline: as §3
BGC-823 [15] = assay: Antiproliferative activity against human BGC823 cells after 96 hrs by MTT assay; type: functional, cell-based; details: BGC-823, 96 h; outline: as §2
HeLa [16] = assay: Induction of apoptosis in human HeLa cells assessed as apoptotic cells at 10 uM by flow cytometry; type: functional
Outline: (§4)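 HeLa cells given 2.5, 5.0 or 10.0 µM and stained with propidium iodide. Apoptotic cells counted by flow cytometry as nuclei with sub-diploid DNA content, the region below the G1 peak; untreated cells served as control. Run three times.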

HeLa [17] = assay: Induction of apoptosis in human HeLa cells assessed as sub-diploid DNA content after 24 hrs by flow cytometry; type: functional, cell-based; outline: as §4
HeLa [18] = assay: Induction of apoptosis in human HeLa cells assessed as DNA fragmentation after 24 hrs by agarose gel electrophoresis; type: functional, cell-based
Outline: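 HeLa cells treated for 24 h, washed twice in PBS and lysed in 100 mM NaCl, 10 mM Tris–HCl pH 8.0, 25 mM EDTA, 0.1 mg/ml proteinase K at 50 °C for 12 h. DNA taken through phenol/chloroform/isoamyl alcohol and chloroform/isoamyl alcohol extraction, centrifuged at 12,000g for 30 min, then run on an agarose gel to look for laddering.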

Row | SMILES | inhibition at 10 µM (HeLa [1]) [%] | IC50 (HeLa [2]) [µM] | inhibition at 10 µM (BGC-823 [4]) [%] | IC50 (BGC-823 [15]) [µM] | other results
1 | CC(=O)O[C@H]1CC[C@]2(C)[C@H]3CC=C4[C@@H]5[C@@H](C)[C@H](C)CC[C@]5(C(=O)Nc5ccccc5CO)CC[C@@]4(C)[C@]3(C)CC[C@H]2C1(C)C | 77.5 | 1.63 | – | – | –
2 | CC(=O)OCCNC(=O)[C@]12CC[C@@H](C)[C@H](C)[C@H]1C1=CC[C@@H]3[C@@]4(C)CC[C@H](OC(C)=O)C(C)(C)[C@@H]4CC[C@@]3(C)[C@]1(C)CC2 | 73.5 | 1.13 | 42 | > 10 | inhibition at 10 µM (SK-OV-3 [3]): 54.8%; IC50 (SK-OV-3 [5]): 6.09 µM; Activity (HeLa [6]): 41.1%; Activity (HeLa [7]): 49.8%; Activity (HeLa [8]): 9.2%; Activity (HeLa [9]): 41.8%; Activity (HeLa [10]): 45.9%; Activity (HeLa [11]): 12.3%; Activity (HeLa [12]): 51.1%; Activity (HeLa [13]): 44.8%; Activity (HeLa [14]): 4.2%; Activity (HeLa [16]): 35.3%; Activity (HeLa [17]): Dose-dependent effect; Activity (HeLa [18]): Dose-dependent effect
3 | CCC(C)C(NC(=O)[C@]12CC[C@@H](C)[C@H](C)[C@H]1C1=CC[C@@H]3[C@@]4(C)CC[C@H](OC(C)=O)C(C)(C)[C@@H]4CC[C@@]3(C)[C@]1(C)CC2)C(=O)OC (stereo not given in full) | 15.9 | > 10 | – | – | –
4 | COC(=O)C(NC(=O)[C@]12CC[C@@H](C)[C@H](C)[C@H]1C1=CC[C@@H]3[C@@]4(C)CC[C@H](OC(C)=O)C(C)(C)[C@@H]4CC[C@@]3(C)[C@]1(C)CC2)C(C)O (stereo not given in full) | 55.9 | 6.86 | – | – | –
5 | C[C@H]1[C@H](C)CC[C@]2(C(=O)NC(CO)C(=O)O)CC[C@]3(C)C(=CC[C@@H]4[C@@]5(C)CC[C@H](O)C(C)(C)[C@@H]5CC[C@]43C)[C@H]12 (stereo not given in full) | 16.8 | > 10 | – | – | –
6 | CC(=O)O[C@H]1CC[C@]2(C)[C@H]3CC=C4[C@@H]5[C@@H](C)[C@H](C)CC[C@]5(C(=O)O)CC[C@@]4(C)[C@]3(C)CC[C@H]2C1(C)C [O-ACETYLURSOLIC ACID] | 37.8 | > 10 | – | – | –
7 | CC(=O)O[C@H]1C(=O)[C@@]2(C)[C@H]([C@H](OC(=O)c3ccccc3)[C@]3(O)C[C@H](OC(=O)[C@H](O)[C@@H](NC(=O)c4ccccc4)c4ccccc4)C(C)=C1C3(C)C)[C@]1(OC(C)=O)CO[C@@H]1C[C@@H]2O [PACLITAXEL] | – | – | – | 0.016 | IC50 (SK-OV-3 [5]): 0.001 µM
8 | C[C@H]1[C@H](C)CC[C@]2(C(=O)O)CC[C@]3(C)C(=CC[C@@H]4[C@@]5(C)CC[C@H](O)C(C)(C)[C@@H]5CC[C@]43C)[C@H]12 [URSOLIC ACID] | 12.4 | > 10 | 10.2 | > 10 | inhibition at 10 µM (SK-OV-3 [3]): 9.06%; IC50 (SK-OV-3 [5]): > 10 µM
9 | CC(=O)OCc1ccccc1NC(=O)[C@]12CC[C@@H](C)[C@H](C)[C@H]1C1=CC[C@@H]3[C@@]4(C)CC[C@H](OC(C)=O)C(C)(C)[C@@H]4CC[C@@]3(C)[C@]1(C)CC2 | 30.5 | > 10 | 13 | > 10 | inhibition at 10 µM (SK-OV-3 [3]): 1.19%; IC50 (SK-OV-3 [5]): > 10 µM
10 | COC(=O)C(Cc1ccccc1)NC(=O)[C@]12CC[C@@H](C)[C@H](C)[C@H]1C1=CC[C@@H]3[C@@]4(C)CC[C@H](OC(C)=O)C(C)(C)[C@@H]4CC[C@@]3(C)[C@]1(C)CC2 (stereo not given in full) | 32.9 | > 10 | – | – | –
11 | CCC(C)C(NC(=O)[C@]12CC[C@@H](C)[C@H](C)[C@H]1C1=CC[C@@H]3[C@@]4(C)CC[C@H](O)C(C)(C)[C@@H]4CC[C@@]3(C)[C@]1(C)CC2)C(=O)O (stereo not given in full) | 16.8 | > 10 | – | – | inhibition at 10 µM (SK-OV-3 [3]): 5.01%; IC50 (SK-OV-3 [5]): > 10 µM
12 | C[C@H]1[C@H](C)CC[C@]2(C(=O)NCC(=O)O)CC[C@]3(C)C(=CC[C@@H]4[C@@]5(C)CC[C@H](O)C(C)(C)[C@@H]5CC[C@]43C)[C@H]12 | 15.6 | > 10 | – | – | –
13 | COC(=O)C(Cc1ccc(O)cc1)NC(=O)[C@]12CC[C@@H](C)[C@H](C)[C@H]1C1=CC[C@@H]3[C@@]4(C)CC[C@H](OC(C)=O)C(C)(C)[C@@H]4CC[C@@]3(C)[C@]1(C)CC2 (stereo not given in full) | 51.5 | 9.04 | 41.6 | > 10 | –
14 | CC(O)C(NC(=O)[C@]12CC[C@@H](C)[C@H](C)[C@H]1C1=CC[C@@H]3[C@@]4(C)CC[C@H](O)C(C)(C)[C@@H]4CC[C@@]3(C)[C@]1(C)CC2)C(=O)O (stereo not given in full) | 22 | > 10 | – | – | –
15 | C[C@H]1[C@H](C)CC[C@]2(C(=O)NC(Cc3ccccc3)C(=O)O)CC[C@]3(C)C(=CC[C@@H]4[C@@]5(C)CC[C@H](O)C(C)(C)[C@@H]5CC[C@]43C)[C@H]12 (stereo not given in full) | 27.5 | > 10 | – | – | –
16 | COC(=O)C(CO)NC(=O)[C@]12CC[C@@H](C)[C@H](C)[C@H]1C1=CC[C@@H]3[C@@]4(C)CC[C@H](OC(C)=O)C(C)(C)[C@@H]4CC[C@@]3(C)[C@]1(C)CC2 (stereo not given in full) | 59.9 | 4.3 | 15.7 | > 10 | –
17 | COC(=O)CNC(=O)[C@]12CC[C@@H](C)[C@H](C)[C@H]1C1=CC[C@@H]3[C@@]4(C)CC[C@H](OC(C)=O)C(C)(C)[C@@H]4CC[C@@]3(C)[C@]1(C)CC2 | 61.7 | 4.86 | 17.9 | > 10 | –
18 | CC(=O)O[C@H]1CC[C@]2(C)[C@H]3CC=C4[C@@H]5[C@@H](C)[C@H](C)CC[C@]5(C(=O)NC(C)CO)CC[C@@]4(C)[C@]3(C)CC[C@H]2C1(C)C (stereo not given in full) | 58.4 | 5.44 | – | – | –
19 | CC(=O)O[C@H]1CC[C@]2(C)[C@H]3CC=C4[C@@H]5[C@@H](C)[C@H](C)CC[C@]5(C(=O)NCCO)CC[C@@]4(C)[C@]3(C)CC[C@H]2C1(C)C | 50.3 | 10.8 | – | – | –
20 | CC(=O)OCC(C)NC(=O)[C@]12CC[C@@H](C)[C@H](C)[C@H]1C1=CC[C@@H]3[C@@]4(C)CC[C@H](OC(C)=O)C(C)(C)[C@@H]4CC[C@@]3(C)[C@]1(C)CC2 (stereo not given in full) | 69.3 | 2.62 | 56.3 | 8.3 | inhibition at 10 µM (SK-OV-3 [3]): 70.5%; IC50 (SK-OV-3 [5]): 2.24 µM; Activity (HeLa [6]): 47%; Activity (HeLa [7]): 39.4%; Activity (HeLa [8]): 13.6%; Activity (HeLa [9]): 46.7%; Activity (HeLa [10]): 44.8%; Activity (HeLa [11]): 8.5%; Activity (HeLa [12]): 36.7%; Activity (HeLa [13]): 54%; Activity (HeLa [14]): 9.3%; Activity (HeLa [16]): 32.5%; Activity (HeLa [17]): Dose-dependent effect; Activity (HeLa [18]): Dose-dependent effect
21 | C[C@H]1[C@H](C)CC[C@]2(C(=O)NC(Cc3ccc(O)cc3)C(=O)O)CC[C@]3(C)C(=CC[C@@H]4[C@@]5(C)CC[C@H](O)C(C)(C)[C@@H]5CC[C@]43C)[C@H]12 (stereo not given in full) | 23.6 | > 10 | – | – | –
